Data set [1] is described as follows: Cytotoxicity in MDCK cells assessed as reduction in cell viability incubated for 72 hrs by cell-titer-Glo cell viability assay. It counts as cell-based, Canis lupus familiaris. To be noted: dog.
Data set [2] has as its system Influenza A virus. The data set can be described thus: Inhibition of influenza A virus infected in MDCK cells assessed as inhibition of viral load treated with compound at 5 to 8 hrs post-infection by RT-qPCR method based time of addition assay. Type of data set: functional, organism-based. Summed up: (§1)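 MDCK cells (2.0 × 10^5/well) washed with PBS, virus adsorbed (MOI 0.05) 60 min at 4 °C, washed, then compound present only during 0–10, 0–2, 2–5, 5–8 or 8–10 h postinfection; cultured in fresh medium to 10 h, total RNA extracted, viral load by absolute one-step RT-qPCR; triplicate, versus PBS control.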
(In qPCR the cycle at which signal appears reflects the starting amount.)

In data set [3] the test system is Influenza A virus. Put plainly: Inhibition of influenza A virus infected in MDCK cells assessed as inhibition of viral load treated with compound at 2 to 5 hrs post-infection by RT-qPCR method based time of addition assay. It counts as functional, organism-based. The method in brief:
as §1

For data set [4], the system named is Influenza A virus. Put plainly: Inhibition of influenza A virus infected in MDCK cells assessed as inhibition of viral load treated with compound at 0 to 2 hrs post-infection by RT-qPCR method based time of addition assay. Type of data set: functional. The method in brief: as §1
The subject of data set [5] is Influenza A virus. The settings on record: A/Puerto Rico/8/1934(H1N1), 0.1 to 1000 uM.
The subject of data set [6] is Influenza A virus. Put plainly: Inhibition of influenza A virus infected in MDCK cells assessed as inhibition of viral load treated with compound at 0 to 10 hrs post-infection by RT-qPCR method based time of addition assay. Type of data set: functional. Summed up:
as §1

Data set [7] relates to Influenza A virus. The settings on record: Hong Kong/8/1968(H3N2), 0.1 to 1000 uM.
Data set [8] deals with Influenza A virus. The data set can be described thus: Antiviral activity against influenza A virus assessed as inhibition of viral replicon activity incubated for 30 hrs by firefly luciferase reporter gene assay. It counts as functional, organism-based. Summed up: (§2)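 HEK293T cells (2.5 × 10^4/well) transfected with plasmids for NP, PB1, PB2, PA plus p0LN-S-Luc firefly and pRL-SV40 Renilla reporters; serially diluted compound added 6 h post-transfection, luciferase read after 30 h by Dual-Glo. Activity = firefly/Renilla ratio; % inhibition normalized to positive and negative controls, curve-fitted; three independent measurements.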
A general note: A replicon is a self-replicating genome or part of one, used to study replication in cells.

The nature of data set [9]: Inhibition of MERS-CoV spike protein-mediated cell-cell fusion in 293T/MERS/EGPF cells assessed as reduction in cell fusion incubated for 4 hrs by inverted fluorescence microscopy. Type of data set: cell-based, Middle East respiratory syndrome-related coronavirus. The method in brief:
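Huh-7 cells expressing DPP4 plated 5 × 10^4/well, 5 h at 37 °C; serially diluted peptide added, then 293T cells carrying MERS-CoV S and EGFP (or EGFP-only control cells), 1 × 10^4/well. After 4 h coculture at 37 °C, fused and unfused effector cells counted by fluorescence microscopy.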

Data set [10] is described as follows: Cytotoxicity in human HuH7 cells assessed as reduction in cell viability incubated for 48 hrs by CCK8 assay. It counts as cell-based, Huh-7. Summed up:
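Huh-7 cells (1 × 10^5 cells/mL suspension seeded) grown 12 h at 37 °C, 5% CO2, then serially diluted peptide added for 48 h; untreated blank and Triton X-100 controls. CCK-8 added for 2 h, absorbance at 450 nm.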
On the technique in general: Tetrazolium assays rely on reduction of a dye to a coloured formazan, in cell work by metabolically active cells.

For data set [11], the system named is Influenza A virus. The data set can be described thus: Antiviral activity against influenza A virus Hong Kong/8/1968(H3N2) infected in HEK293T cells assessed as inhibition of viral replicon activity up to 20 uM incubated for 30 hrs by dual-Glo luciferase assay. It counts as functional, organism-based. Summed up:
as §2

The test system of data set [12] is Influenza A virus. The data set can be described thus: Antiviral activity against Influenza A virus (A/Puerto Rico/8/1934(H1N1)) infected in HEK293T cells assessed as inhibition of viral replicon activity up to 20 uM incubated for 30 hrs by dual-Glo luciferase assay. Type of data set: functional, organism-based. The method in brief:
as §2

For data set [13], the system named is Influenza A virus. Put plainly: Antiviral activity against influenza A virus assessed as inhibition of viral replicon activity up to 100 uM incubated for 30 hrs by firefly luciferase reporter gene assay. It counts as functional, organism-based. Summed up:
as §2

Data set [14] has as its system Influenza A virus. The data set can be described thus: Antiviral activity against Influenza A virus (A/Puerto Rico/8/1934(H1N1)) infected in HEK293T cells assessed as inhibition of viral replicon activity incubated for 30 hrs by dual-Glo luciferase assay. To be noted: HEK-293T. It counts as functional, organism-based. The method in brief: as §2
Data set [15] has as its system Influenza A virus. The data set can be described thus: Antiviral activity against influenza A virus Hong Kong/8/1968(H3N2) infected in HEK293T cells assessed as inhibition of viral replicon activity incubated for 30 hrs by dual-Glo luciferase assay. It counts as functional, organism-based. To be noted: HEK-293T. The method in brief: as §2

The structures appear in SMILES notation. Calls of active or inactive are those of the source. The rule behind the calls is not given here. Where a SMILES comes first, the peptide text is derived from it. [ ]: non-standard residue; d: D form. The star is where a group is joined. Palmitoyl = CCCCCCCCCCCCCCCC(=O)*; βAla = NCCC(=O)O

The CC50 is the concentration at which the toxic effect on the cells reaches its halfway point. In general, IC50 refers to the concentration needed to halve the response being measured. One may read the EC50 as the concentration giving half of the maximal effect.

With `CCCCCCCCCCCCCCCC(=O)NCCCC[C@H](NC(=O)CCNC(=O)[C@H](CCCCN)NC(=O)[C@H](CCCCN)NC(=O)[C@H](Cc1ccc(O)cc1)NC(=O)[C@@H](NC(=O)[C@H](CCC(=O)O)NC(=O)[C@H](CCC(=O)O)NC(=O)[C@@H](NC(=O)[C@H](CCCCN)NC(=O)[C@H](CCCCN)NC(=O)[C@H](Cc1ccc(O)cc1)NC(=O)[C@@H](NC(=O)[C@H](CCC(=O)O)NC(=O)[C@H](CCC(=O)O)NC(=O)[C@@H](NC(=O)[C@H](CCCCN)NC(=O)[C@H](CCCCN)NC(=O)[C@H](Cc1ccc(O)cc1)NC(=O)[C@@H](NC(=O)[C@H](CCC(=O)O)NC(=O)[C@H](CCC(=O)O)NC(=O)[C@@H](NC(=O)[C@H](CCCCN)NC(=O)[C@H](CCCCN)NC(=O)[C@H](Cc1ccc(O)cc1)NC(=O)[C@@H](NC(=O)[C@H](CCC(=O)O)NC(=O)[C@H](CCC(=O)O)NC(=O)[C@@H](NC(=O)[C@H](CCCCN)NC(=O)[C@H](CCCCN)NC(=O)[C@H](Cc1ccc(O)cc1)NC(=O)[C@@H](NC(=O)[C@H](CCC(=O)O)NC(=O)[C@H](CCC(=O)O)NC(=O)[C@@H](NC(C)=O)[C@@H](C)CC)[C@@H](C)CC)[C@@H](C)CC)[C@@H](C)CC)[C@@H](C)CC)[C@@H](C)CC)[C@@H](C)CC)[C@@H](C)CC)[C@@H](C)CC)[C@@H](C)CC)C(N)=O` (Ac-IEEIYKKIEEIYKKIEEIYKKIEEIYKKIEEIYKK[βAla]K(Palmitoyl)-NH2), the CC50 at 72 h in data set [1] was greater than 100 µM.
On to `CCCCCCCCCCCCCCCC(=O)NCCCC[C@H](NC(=O)CCNC(=O)[C@H](CCCCN)NC(=O)[C@H](CCCCN)NC(=O)[C@H](CO)NC(=O)[C@@H](NC(=O)[C@H](CCC(=O)O)NC(=O)[C@H](CCC(=O)O)NC(=O)[C@@H](NC(=O)[C@H](CCCCN)NC(=O)[C@H](CCCCN)NC(=O)[C@H](CO)NC(=O)[C@@H](NC(=O)[C@H](CCC(=O)O)NC(=O)[C@H](CCC(=O)O)NC(=O)[C@@H](NC(=O)[C@H](CCCCN)NC(=O)[C@H](CCCCN)NC(=O)[C@H](CO)NC(=O)[C@@H](NC(=O)[C@H](CCC(=O)O)NC(=O)[C@H](CCC(=O)O)NC(=O)[C@@H](NC(=O)[C@H](CCCCN)NC(=O)[C@H](CCCCN)NC(=O)[C@H](CO)NC(=O)[C@@H](NC(=O)[C@H](CCC(=O)O)NC(=O)[C@H](CCC(=O)O)NC(=O)[C@@H](NC(=O)[C@H](CCCCN)NC(=O)[C@H](CCCCN)NC(=O)[C@H](CO)NC(=O)[C@@H](NC(=O)[C@H](CCC(=O)O)NC(=O)[C@H](CCC(=O)O)NC(=O)[C@@H](NC(C)=O)[C@@H](C)CC)[C@@H](C)CC)[C@@H](C)CC)[C@@H](C)CC)[C@@H](C)CC)[C@@H](C)CC)[C@@H](C)CC)[C@@H](C)CC)[C@@H](C)CC)[C@@H](C)CC)C(N)=O` (Ac-IEEISKKIEEISKKIEEISKKIEEISKKIEEISKK[βAla]K(Palmitoyl)-NH2), for which, in data set [1], the CC50 at 72 h is greater than 100 µM.
As for `NC(=O)c1nc(F)cnc1O`, the inhibition result in the data set on Influenza A virus [2], in the data set with Influenza A virus [3], in the data set with Influenza A virus [4] and in the data set on Influenza A virus [6] was “Active” throughout. The inhibition entry with Influenza A virus [5] and in the data set on Influenza A virus [7] was “inactive” each time. Moreover, in the data set with Influenza A virus [8], the IC50 is 26.2 µM. Moreover, the inhibition entry in the data set on Influenza A virus [8] was “Dose-dependent effect”.
Take `CC[C@H](C)[C@H](NC(=O)[C@H](Cc1ccc(O)cc1)NC(=O)[C@H](CO)NC(=O)[C@H](CCC(=O)O)NC(=O)[C@H](CCC(=O)O)NC(=O)[C@H](CC(C)C)NC(=O)[C@H](CCCCN)NC(=O)[C@H](CCCCN)NC(=O)[C@@H](NC(=O)[C@@H](NC(=O)[C@H](CCC(=O)O)NC(=O)[C@H](CCC(=O)O)NC(=O)[C@H](CC(C)C)NC(=O)[C@H](CCCCN)NC(=O)[C@H](CCCCN)NC(=O)[C@H](CCSC)NC(=O)[C@H](CCC(=O)O)NC(=O)[C@H](Cc1ccc(O)cc1)NC(=O)[C@H](CCC(=O)O)NC(=O)[C@H](CC(C)C)NC(=O)[C@H](CC(=O)O)NC(=O)[C@H](CC(C)C)NC(=O)[C@H](CC(C)C)NC(=O)[C@@H](NC(=O)[C@@H](NC(=O)[C@H](CC(N)=O)NC(=O)[C@@H](NC(=O)[C@H](CCC(N)=O)NC(=O)[C@@H](NC(=O)[C@H](CC(C)C)NC(=O)[C@H](CO)NC(C)=O)[C@@H](C)O)[C@@H](C)CC)[C@@H](C)O)[C@@H](C)O)C(C)C)C(C)C)C(=O)N[C@@H](CC(=O)O)C(=O)N[C@@H](CC(C)C)C(=O)N[C@@H](CCCCN)C(=O)N[C@@H](CCC(=O)O)C(=O)N[C@@H](CC(C)C)C(N)=O`: in [9], the EC50 came out at 0.15 µM. Moreover, the CC50 at 48 h in data set [10] is greater than 100 µM. Besides, the outcome in the data set on Influenza A virus [11] and in the data set with Influenza A virus [12] was inactive.
As to `CCCCCCCCCCCCCCCC(=O)NCCCC[C@H](NC(=O)CCNC(=O)[C@H](CCCCN)NC(=O)[C@H](CCCCN)NC(=O)[C@H](CO)NC(=O)[C@H](Cc1ccccc1)NC(=O)[C@H](CCC(=O)O)NC(=O)[C@H](CCC(=O)O)NC(=O)[C@H](Cc1ccccc1)NC(=O)[C@H](CCCCN)NC(=O)[C@H](CCCCN)NC(=O)[C@H](CO)NC(=O)[C@H](Cc1ccccc1)NC(=O)[C@H](CCC(=O)O)NC(=O)[C@H](CCC(=O)O)NC(=O)[C@H](Cc1ccccc1)NC(=O)[C@H](CCCCN)NC(=O)[C@H](CCCCN)NC(=O)[C@H](CO)NC(=O)[C@H](Cc1ccccc1)NC(=O)[C@H](CCC(=O)O)NC(=O)[C@H](CCC(=O)O)NC(=O)[C@H](Cc1ccccc1)NC(=O)[C@H](CCCCN)NC(=O)[C@H](CCCCN)NC(=O)[C@H](CO)NC(=O)[C@H](Cc1ccccc1)NC(=O)[C@H](CCC(=O)O)NC(=O)[C@H](CCC(=O)O)NC(=O)[C@H](Cc1ccccc1)NC(=O)[C@H](CCCCN)NC(=O)[C@H](CCCCN)NC(=O)[C@H](CO)NC(=O)[C@H](Cc1ccccc1)NC(=O)[C@H](CCC(=O)O)NC(=O)[C@H](CCC(=O)O)NC(=O)[C@H](Cc1ccccc1)NC(C)=O)C(N)=O` (Ac-FEEFSKKFEEFSKKFEEFSKKFEEFSKKFEEFSKK[βAla]K(Palmitoyl)-NH2), the EC50 in data set [9] amounted to 3.11 µM. Also, in data set [10], the CC50 at 48 h was greater than 100 µM.
Take `CCOC(=O)C1=C[C@@H](OC(CC)CC)[C@H](NC(C)=O)[C@@H](N)C1` [OSELTAMIVIR]: the CC50 at 72 h in data set [1] was greater than 100 µM. Also, the inhibition entry in the data set on Influenza A virus [13] is “inactive”. Also, the figures for the EC50 in the data set on Influenza A virus [14] and in the data set on Influenza A virus [15] were 1.48 µM and 0.01 µM, respectively.
